Experimental data: ChEMBL document CHEMBL1154326 (J Med Chem, 2009)
Activity calls are given as the source filed them. The rule behind the calls is not given here.

Assays:
[1] = molecular target: T1, Histamine H2 receptor (Homo sapiens, UniProt P25021); assay: Antagonist activity at human histamine H2 receptor expressed in Sf9 cells coexpressing GsalphaS protein by steady-state GTPase assay; type: functional
Procedure, shortened: (§1)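 Antagonist-mode steady-state GTPase assay in Sf9 membranes: H1R coexpressed with RGS4; H2R as GsαS fusion; H3R coexpressed with Giα2/Gβ1γ2/RGS4; H4R as RGS19 fusion with Giα2/Gβ1γ2. […] MgCl2: H1R/H2R 1.0 mM, H3R/H4R 5.0 mM; H4R plus 100 mM NaCl. [γ-32P]GTP hydrolysis measured over 20 min at 25 °C. pKB from nonlinear sigmoidal fits; duplicate runs.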

[2] = molecular target: T2, Histamine H3 receptor (Homo sapiens, UniProt Q9Y5N1); assay: Antagonist activity at human histamine H3 receptor expressed in Sf9 cells coexpressing Gialpha-2-Gbeta-1-gamma-2 and RGS4 proteins protein by steady-state GTPase assay; type: functional; procedure, shortened: as §1
[3] = molecular target: T3, Histamine H4 receptor (Homo sapiens, UniProt Q9H3N8); assay: Antagonist activity at human histamine H4 receptor expressed in Sf9 cells coexpressing RGS19 protein by steady-state GTPase assay; type: functional; procedure, shortened: as §1
[4] = molecular target: T1, Histamine H2 receptor; assay: Agonist activity at human histamine H2 receptor expressed in Sf9 cells coexpressing GsalphaS protein by steady-state GTPase assay; type: functional
Procedure, shortened: (§2)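 Sf9 membranes (10-20 μg protein/tube), washed and resuspended in 10 mM Tris-HCl pH 7.4. H2R as hH2R-GsαS fusion; H3R coexpressed with Giα2, Gβ1γ2, RGS4; H4R as hH4R-RGS19 fusion with Giα2, Gβ1γ2. Buffer: 50 mM Tris/HCl pH 7.4, MgCl2 (H2R 1.0 mM; H3R/H4R 5.0 mM), 100 μM EDTA, 100 μM ATP, 100 nM GTP, 100 μM AppNHp, creatine phosphate/kinase, 0.2% BSA; H4R plus 100 mM NaCl.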

[5] = molecular target: T4, Histamine H1 receptor (Homo sapiens, UniProt P35367); assay: Antagonist activity at human histamine H1 receptor expressed in Sf9 cells coexpressing RGS4 by steady-state GTPase assay; type: functional; procedure, shortened: as §1
[6] = molecular target: T3, Histamine H4 receptor; assay: Agonist activity at human histamine H4 receptor expressed in Sf9 cells coexpressing RGS19 protein by steady-state GTPase assay; type: functional; procedure, shortened: as §2
[7] = molecular target: T1, Histamine H2 receptor; assay: Antagonist activity at human histamine H2 receptor expressed in Sf9 cells coexpressing GsalphaS protein by steady-state GTPase assay
[8] = molecular target: T1, Histamine H2 receptor; assay: Agonist activity at human histamine H2 receptor expressed in Sf9 cells coexpressing GsalphaS protein at 1 mM by steady-state GTPase assay; type: functional
[9] = molecular target: T2, Histamine H3 receptor; assay: Agonist activity at human histamine H3 receptor expressed in Sf9 cells coexpressing Gialpha-2-Gbeta-1-gamma-2 and RGS4 proteins protein by steady-state GTPase assay; type: functional; procedure, shortened: as §2
[10] = molecular target: T4, Histamine H1 receptor; assay: Agonist activity at human histamine H1 receptor expressed in Sf9 cells coexpressing RGS4 by steady-state GTPase assay; type: functional
[11] = molecular target: T3, Histamine H4 receptor; settings: Sf9

T2 sequence (Q9Y5N1 whole entry): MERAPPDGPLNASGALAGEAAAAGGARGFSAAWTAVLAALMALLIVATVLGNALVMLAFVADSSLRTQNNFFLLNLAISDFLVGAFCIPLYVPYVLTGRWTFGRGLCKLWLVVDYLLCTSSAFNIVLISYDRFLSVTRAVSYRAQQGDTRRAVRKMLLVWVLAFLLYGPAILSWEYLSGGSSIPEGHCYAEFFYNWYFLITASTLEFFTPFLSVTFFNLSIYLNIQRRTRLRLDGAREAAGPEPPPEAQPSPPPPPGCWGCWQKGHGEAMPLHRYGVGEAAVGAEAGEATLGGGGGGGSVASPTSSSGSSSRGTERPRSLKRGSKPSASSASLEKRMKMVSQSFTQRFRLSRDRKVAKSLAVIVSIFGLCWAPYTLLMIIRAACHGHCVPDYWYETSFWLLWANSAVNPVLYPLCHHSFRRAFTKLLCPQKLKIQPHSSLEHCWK
T4 sequence (P35367 whole entry): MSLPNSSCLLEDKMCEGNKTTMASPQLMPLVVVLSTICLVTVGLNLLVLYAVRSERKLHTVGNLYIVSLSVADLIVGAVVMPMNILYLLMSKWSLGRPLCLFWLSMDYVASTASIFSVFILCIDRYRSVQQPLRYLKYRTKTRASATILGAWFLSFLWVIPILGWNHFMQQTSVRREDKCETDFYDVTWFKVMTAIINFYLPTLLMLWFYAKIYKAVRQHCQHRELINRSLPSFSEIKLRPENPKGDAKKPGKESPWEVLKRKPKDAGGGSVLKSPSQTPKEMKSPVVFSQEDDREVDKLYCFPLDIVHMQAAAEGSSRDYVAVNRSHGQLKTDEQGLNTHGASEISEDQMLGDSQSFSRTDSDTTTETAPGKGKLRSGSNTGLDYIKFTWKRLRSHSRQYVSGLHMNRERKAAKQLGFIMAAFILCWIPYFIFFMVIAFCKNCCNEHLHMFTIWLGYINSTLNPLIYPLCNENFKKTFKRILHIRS
T3 sequence (Q9H3N8 whole entry): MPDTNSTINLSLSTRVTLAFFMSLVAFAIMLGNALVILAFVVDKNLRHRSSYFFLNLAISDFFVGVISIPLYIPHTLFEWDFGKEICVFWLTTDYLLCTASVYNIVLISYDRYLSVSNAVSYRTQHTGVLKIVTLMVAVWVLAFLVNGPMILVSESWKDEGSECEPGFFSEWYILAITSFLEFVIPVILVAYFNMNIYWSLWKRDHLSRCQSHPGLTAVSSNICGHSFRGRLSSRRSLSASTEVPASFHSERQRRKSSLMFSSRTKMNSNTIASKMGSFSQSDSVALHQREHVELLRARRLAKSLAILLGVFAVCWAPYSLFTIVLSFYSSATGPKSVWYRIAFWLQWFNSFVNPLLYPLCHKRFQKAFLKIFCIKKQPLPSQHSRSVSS
T1 sequence (P25021 whole entry, the tested form may be a part): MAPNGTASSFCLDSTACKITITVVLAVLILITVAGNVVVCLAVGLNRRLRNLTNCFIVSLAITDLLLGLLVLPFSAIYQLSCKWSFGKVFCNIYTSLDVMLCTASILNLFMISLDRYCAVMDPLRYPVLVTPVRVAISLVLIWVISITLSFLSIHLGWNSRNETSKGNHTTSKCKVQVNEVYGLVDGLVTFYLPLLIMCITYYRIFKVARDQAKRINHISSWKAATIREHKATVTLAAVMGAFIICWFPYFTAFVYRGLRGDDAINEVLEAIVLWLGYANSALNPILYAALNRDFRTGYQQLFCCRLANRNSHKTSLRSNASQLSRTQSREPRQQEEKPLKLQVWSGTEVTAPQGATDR

Row | SMILES | pKb [1] | pKb [2] | pKb [3] | other results
1 | N#C/N=C(/NCCCCCc1c[nH]cn1)NCCCc1ccccc1 | 5.28 | 6.55 | 6.96 | –
2 | NC(=O)NC(=NCCCc1cnc[nH]1)NCCCCc1ccccc1 | – | – | – | EC50 [4]: 0.38 µM
3 | N#C/N=C(\NCCCCc1ccccc1)NCCCc1c[nH]cn1 | 5.03 | – | 5.22 | EC50 [4]: 8.91 µM
4 | NC(=O)/N=C(/NCCCc1ccccc1)NCCc1c[nH]cn1 | – | 8.42 | 5.89 | EC50 [4]: 2 µM; pKb [5]: < 5
5 | N=C(NCCCc1c[nH]cn1)NS(=O)(=O)CCc1ccccc1 | – | 6.57 | 5.85 | EC50 [4]: 12 µM
6 | CN/C(=N\C#N)NCCCCc1c[nH]cn1 | < 5 | 5.68 | – | EC50 [6]: 0.955 µM; pKb [5]: < 5
7 | CC(CCNC(=NCCCCc1cnc[nH]1)NC#N)c1ccccc1 (centres undefined) | – | – | – | EC50 [6]: 0.141 µM
8 | N#C/N=C(\NCCCCCc1c[nH]cn1)NCCSc1ccccc1 | 5.21 | 6.74 | 6.85 | –
9 | Cc1ccc(S(=O)(=O)NC(=N)NCCCc2c[nH]cn2)cc1 | – | 6.11 | 5.85 | EC50 [4]: 12 µM; pKb [5]: < 5
10 | NC(=O)/N=C(/NCCCc1ccccc1)NCCCc1c[nH]cn1 | – | 6.23 | 6.77 | pKb [5]: < 5
11 | N#C/N=C(\N)NCCCCc1c[nH]cn1 | < 5 | – | – | –
12 | N#C/N=C(/NCCCCc1ccccc1)NCCc1c[nH]cn1 | < 5 | – | – | EC50 [6]: > 10 µM; pKb [7]: < 5
13 | CC(C)N/C(=N/C#N)NCCCCCc1c[nH]cn1 | 5.57 | 6.47 | 6.25 | –
14 | CN/C(=N\C#N)NCCCCCc1c[nH]cn1 | 5.66 | 6.38 | 6.54 | –
15 | Cc1[nH]cnc1CSCCN/C(=N/C#N)NCCC(c1ccccc1)c1ccccc1 | – | – | – | EC50 [6]: > 10 µM; pKb [7]: 5.8
16 | N#C/N=C(/NCCCCc1c[nH]cn1)NCCCC1CCCCC1 | < 5 | 5.82 | 6.35 | –
17 | N#CNC(=NCCCCc1cnc[nH]1)NCCCc1ccccc1 | – | – | – | EC50 [6]: 0.151 µM
18 | N#C/N=C(/NCCCCc1c[nH]cn1)NCCCc1cccnc1 | 5.92 | 6.19 | – | EC50 [6]: 1.2 µM
19 | N#C/N=C(/NCCCc1c[nH]cn1)NCCCC1CCCCC1 | < 5 | – | 5.82 | –
20 | NC(=O)/N=C(/NCCCCc1ccccc1)NCCCc1c[nH]cn1 | – | 6.51 | 6.33 | –
21 | N#CNC(=NCCCCc1cnc[nH]1)NCCCc1ccncc1 | – | – | – | EC50 [6]: 2.57 µM
22 | N#C/N=C(/NCCCCc1c[nH]cn1)NCCc1ccccc1 | 5 | 5.82 | – | EC50 [6]: 1.1 µM
23 | CC(C)CN/C(=N\C#N)NCCCCc1c[nH]cn1 | < 5 | 5.47 | – | EC50 [6]: 0.12 µM; pKb [5]: < 5
24 | CC(CCN/C(=N\C#N)NCCCCc1c[nH]cn1)c1ccccc1 (centres undefined) | < 5 | 6.19 | – | pKb [5]: < 5
25 | N#C/N=C(\NCCCc1ccccc1)NCCCc1c[nH]cn1 | 5.25 | 5.72 | – | EC50 [4]: 14.1 µM; EC50 [6]: 0.759 µM
26 | N#C/N=C(/NCCCc1ccccc1)NCCc1c[nH]cn1 | – | 5.18 | < 5 | EC50 [4]: > 10 µM; pKb [5]: < 5
27 | CC(C)N/C(=N\C#N)NCCCCc1c[nH]cn1 | < 5 | 5.49 | – | EC50 [6]: 0.331 µM; pKb [5]: < 5

Row | SMILES | pKb [1] | pKb [2] | pKb [3] | other results
28 | N#C/N=C(\NCCc1ccccc1)NCCc1c[nH]cn1 | – | – | 5.18 | Activity [8]: inactive
29 | NC(=O)N=C(NCCCCc1c[nH]cn1)NCCCc1ccccc1 | – | – | – | EC50 [4]: 0.437 µM
30 | N#C/N=C(/NCCCCc1c[nH]cn1)NCCCc1ccncc1 | 5.11 | 6.11 | – | –
31 | N#CNC(N)=NCCCCc1cnc[nH]1 | – | – | – | EC50 [9]: 0.251 µM; EC50 [6]: 0.17 µM
32 | N#C/N=C(/NCCCc1c[nH]cn1)NCCc1ccccc1 | < 5 | – | 5.32 | Activity [8]: inactive
33 | Cc1nc[nH]c1CCN [4-METHYLHISTAMINE] | – | – | – | EC50 [10]: 15.8 µM; EC50 [4]: 2.88 µM; EC50 [6]: 0.0708 µM; Activity [8]: inactive
34 | N#C/N=C(/NCCCCc1c[nH]cn1)NCCCc1ccccn1 | 5.48 | 5.89 | – | EC50 [6]: 0.575 µM
35 | N#C/N=C(/NCCCCc1c[nH]cn1)NCCCc1ccc(F)cc1 | 5.28 | 6.11 | 6.59 | –
36 | N#C/N=C(/NCCCC1CCCCC1)NCCc1c[nH]cn1 | – | – | 5.57 | –
37 | NC(=O)/N=C(\NCCCCc1c[nH]cn1)NCCCc1ccccc1 | – | 6.44 | 7.07 | Activity [6]: inactive
38 | CC(C)CN/C(=N\C#N)NCCCCCc1c[nH]cn1 | < 5 | 6.57 | 6.51 | –
39 | Cc1[nH]cnc1CSCCN/C(=N\C#N)NCCCc1ccccc1 | 5.74 | – | < 5 | –
40 | N#C/N=C(/NCCCCc1c[nH]cn1)NCCc1c[nH]c2ccccc12 | < 5 | 6.77 | 5.8 | –
41 | N#C/N=C(/NCCCc1c[nH]cn1)NCCc1c[nH]c2ccccc12 | < 5 | – | 5.37 | Activity [8]: inactive
42 | N/C(=N/CCc1ccc(I)cc1)SCCCc1cnc[nH]1 | – | – | – | Kinact [11]: 13 nM
43 | N#C/N=C(/NCCCc1c[nH]cn1)NCCSc1ccccc1 | < 5 | – | – | EC50 [4]: 7.24 µM; EC50 [6]: 1.29 µM
44 | N#C/N=C(/NCCCCc1c[nH]cn1)NCCC(c1ccccc1)c1ccccc1 | 5 | – | 5.6 | –
45 | N#C/N=C(\NCCSc1ccccc1)NCCc1c[nH]cn1 | < 5 | – | 5.05 | –
46 | N#C/N=C(/NCCCc1c[nH]cn1)NCCC(c1ccccc1)c1ccccc1 | < 5 | – | < 5 | –
47 | N#C/N=C(\NCCc1c[nH]cn1)NCCc1c[nH]c2ccccc12 | – | – | < 5 | pKb [7]: < 5
48 | N#C/N=C(\NCCCCc1ccccc1)NCCCCc1c[nH]cn1 | 5.03 | 5.54 | 6.34 | –
49 | N#C/N=C(/NCCc1c[nH]cn1)NCCC(c1ccccc1)c1ccccc1 | < 5 | – | < 5 | –
50 | CCN/C(=N/C#N)NCCCCCc1c[nH]cn1 | 5.37 | 6.92 | 6.47 | –
51 | N#CNC(=NCCc1cnc[nH]1)NCCCC1CCCCC1 | – | – | – | EC50 [4]: 3.89 µM
52 | CCN/C(=N\C#N)NCCCCc1c[nH]cn1 | < 5 | 5.54 | – | EC50 [6]: 0.708 µM; pKb [5]: < 5
53 | N#C/N=C(/NCCCCc1c[nH]cn1)NCCCc1ccccc1 | 5.25 | 5.64 | – | pKb [5]: < 5
54 | NC(=O)NC(=NCCCc1cnc[nH]1)NCCCc1ccccc1 | – | – | – | EC50 [4]: 0.646 µM
